Source: PubChem
An excerpt weighted towards active compounds, which were near 1% of everything screened.
proCasp3 act – activates human procaspase-3. P42574. activation, % at 8.5 µM. recombinant procaspase-3 D3A, Ac-DEVD-pNA absorbance 405 nm. 330,000 tested, 0.11% active;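 active = activation above the mean of all tested compounds plus 3 SD, cut at about 21% in these data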;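 also: 0% = DMSO alone and 100% = DMSO wells spiked with extra 5 µM PC-3 D3A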
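Test system: Procaspase-3 D3A mutant, all three cleavage aspartates alanine | Dosing: Single dose, 8.5 µM nominal compound, 0.8% DMSO | Schedule: 1 h preincubation, 2 h reaction | Technique: 405 nm absorbance of p-nitroaniline, reads at 0 and 120 min | Repeats: One well per compound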
PREPL inhibitor – inhibits the human prolyl oligopeptidase-like enzyme; recombinant PREPL, fluorescence polarization activity-based probe; inhibition, % at 5.96 µM; 320,000 tested, 0.68% active;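 also: 0% = enzyme with DMSO and 100% = wells lacking enzyme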
LYPLA1 counter – LYPLA1 (human) inhibition in PME1 counter-screen; 320,000 tested, 0.16% active; inhibition, % at 5.9 µM; recombinant LYPLA1, FP-Rh probe fluorescence polarization; O75608;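 active = inhibition above the mean of all tested compounds plus 3 SD, set per campaign, cut at about 14% in these data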;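 also: inhibitors block serine hydrolase probe labeling of LYPLA1 so polarization falls; 0% = enzyme with DMSO and 100% = wells lacking LYPLA1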
LYPLA2 inh – LYPLA2 (human) inhibition in PME1 counter-screen. 320,000 tested, 0.38% active. recombinant LYPLA2, FP-Rh probe fluorescence polarization. inhibition, % at 5.9 µM. AID 2177;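 active = inhibition above the screen-wide mean plus 3 SD, limit set per campaign, cut at about 26% in these data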;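 also: 0% = LYPLA2 with DMSO and 100% = wells lacking LYPLA2 enzyme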
proCasp7 act – counter-screen for procaspase-3 activators: activators of human procaspase-7; recombinant procaspase-7, Ac-DEVD-pNA absorbance 405 nm; D23A/D198A/D206A triple mutant, cannot self-cleave; scale: DMSO 0, 5 µM enzyme 100; AID 463210; P55210; activation, % at 8.5 µM; 330,000 tested, 0.093% active;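 active = percent activation above the screen-wide mean plus 3 SD, cut at about 25% in these data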
Target sequence (P55210 whole entry D23A/D198A/D206A): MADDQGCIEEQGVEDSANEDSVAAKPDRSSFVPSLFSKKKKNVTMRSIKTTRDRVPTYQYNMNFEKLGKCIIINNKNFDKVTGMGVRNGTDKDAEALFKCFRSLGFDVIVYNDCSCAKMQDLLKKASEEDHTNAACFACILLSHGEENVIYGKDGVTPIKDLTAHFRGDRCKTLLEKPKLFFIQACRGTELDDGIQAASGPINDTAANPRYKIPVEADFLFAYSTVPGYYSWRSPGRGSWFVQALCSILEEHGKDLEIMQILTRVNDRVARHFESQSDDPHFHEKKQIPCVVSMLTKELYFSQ
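Assay system: Uncleavable procaspase-7 mutant enzyme | Input: 2 µM procaspase-7 mutant as dispensed | Timing: 1 h compound preincubation, 2 h substrate cleavage, 25 °C | Repeats: One well per compound | Control set: DMSO wells as 0%, DMSO with 5 µM added PC-7 as 100% | Technique: Epi-absorbance of released pNA at 405 nm, two timepoints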
PREPL confirm – human PREPL inhibition, confirmation; 2,000 tested, 67% active; shares compounds with PREPL inhibitor; recombinant PREPL, fluorescence polarization activity probe; inhibition, % at 5.96 µM;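 also: 0% = protein with DMSO and 100% = wells lacking protein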
* = called active by the depositor; . = no result given. Rule as the data show it, unless noted: active = inhibition above about 43%; inactive = the rest.

SMILES	proCasp3 act	PREPL inhibitor	LYPLA1 counter	LYPLA2 inh	proCasp7 act	PREPL confirm
Fc1ccc(-c2cc3nc(-c4ccccc4)cc(N4CCOCC4)n3n2)cc1	5.4	-3.6	-1.9	-7.1	7.0	.
Cc1ccccc1-c1nc(CS(=O)(=O)CC(=O)NCCCN2CCOCC2)c(C)o1	3.2	4.1	-0.8	0.0	5.8	.
O=C(C1=C[C@@H](c2ccc(Br)cc2)C[C@@H](OCc2ccc(CO)cc2)O1)N1CCN(Cc2ccc3c(c2)OCO3)CC1	2.3	45.0*	-7.4	-11.1	4.1	58.6*
Cc1ccc2c(c1)c1c3n2CCN(CC(O)CNC(C)C)C3CCC1 (stereo not given)	-2.1	43.7*	0.8	-5.9	-3.1	31.3
COc1ccc(-c2cc(-c3ccc(OC)c(OC)c3)n[nH]2)c(O)c1	-4.8	46.0*	-9.0	-1.2	-2.8	28.5
CSCCC(NS(=O)(=O)c1ccc2c(c1)oc(=O)n2C)C(=O)NC1CCN(Cc2ccccc2)CC1 (stereo not given)	0.5	6.0	-2.9	-3.6	8.5	.
COc1ccccc1CCc1nnc(CCC(=O)N(C)Cc2cccc3cnccc23)o1	1.9	-1.9	0.4	6.5	4.2	.
CCCCOC(=O)C1CCCC(C)N1 (stereo not given)	-0.5	-8.0	1.2	3.2	10.7	.
O=C(COC(=O)/C=C/c1ccc(Cl)cc1)Nc1cccc(S(=O)(=O)NC2=NCCCCC2)c1	-5.4	44.2*	.	.	-3.4	35.3
COc1ccc(N2C(=O)CC(Cc3ccc(Br)cc3)C2=O)cc1 (stereo not given)	-6.5	-12.9	-0.5	4.4	7.6	.
COc1cccc(-c2csc(N3CCN(C(=O)Nc4ccc(F)cc4)CC3)n2)c1	8.1	24.1	-7.4	-1.4	1.4	.
C#CCOCCOCCOCCNc1nc(N2CCN(C(=O)[C@H]([C@@H](C)CC)n3cc([C@@H](N)CC(C)C)nn3)CC2)nc(N2CCN(C(=O)[C@H](Cc3cc4ccccc4[nH]3)n3cc([C@@H](N)Cc4ccc(O)cc4)nn3)CC2)n1	3.5	42.8	0.2	-0.6	-0.6	.
O=C(O)CC/C(=N\NC(=O)CNC(=O)c1cccc(Cl)c1)c1ccccc1	-1.2	5.2	3.4	-3.2	5.1	.
CCC[C@@H](CN1CCC[C@H]1CN1C(N)=NC[C@H]1CC(C)C)N1C[C@@H](Cc2ccccc2)N(CCCC2CCCC2)C1=N	5.6	49.4*	.	.	3.6	41.2
COc1ccc(N2CCN(CCC(O)c3ccc4ccccc4c3)CC2)cc1 (stereo not given)	-5.3	70.5*	-0.4	3.8	-12.3	68.1*
CCC(C)C(=O)NCCc1ccc(S(N)(=O)=O)cc1 (stereo not given)	14.0	-2.2	0.7	3.2	6.5	.
COc1ccc(C(=O)/C=C2/Sc3cc4c(cc3N2C)OCO4)cc1	-4.6	-2.0	0.9	3.4	-2.2	.
C=CCn1c(SCC(=O)NCCCC(=O)OCC)nc2scc(-c3ccco3)c2c1=O	-1.5	5.1	-2.9	-4.4	-6.9	.
Cc1ccc(-n2c(SCC(=O)N(C)C3CCS(=O)(=O)C3)nc3ccccc3c2=O)c(C)c1 (stereo not given)	0.7	53.0*	.	.	3.9	-0.1
COc1cc(C(=O)N2CCN(c3ccccc3F)CC2)ccc1OCC(=O)N1CCOCC1	-0.1	11.4	0.5	0.6	10.6	.
Cc1ccc(CNc2ccc(N3CCOCC3)cc2)cc1	2.2	44.1*	2.7	-4.9	-14.6	33.9
COc1ccccc1NC(=O)CSc1ccc2nnc(-c3cccnc3)n2n1	-1.2	-0.1	-0.7	3.9	6.7	.
COc1ccc(CC2(CO)CCN(S(=O)(=O)c3cccc4cccnc34)CC2)cc1	5.6	50.5*	-2.0	7.3	17.8	41.9
CCCCCc1cc(=O)oc2c(C(CCN3CCCC3)c3ccc(N(C)C)cc3)c(OC)cc(OC)c12 (stereo not given)	-8.7	50.4*	-3.8	-0.1	4.6	48.6*
C#CCOCCOCCOCCNc1nc(N2CCN(C(=O)CCCCCCCCCCNC(=O)[C@@H](CCC(=O)O)n3cc(CCCCCN)nn3)CC2)nc(N2CCN(C(=O)CCCCCCCCCCNC(=O)[C@H](CCCCN)n3cc(C[C@@H](C)CC)nn3)CC2)n1	10.5	30.7	-0.9	-1.3	5.7	.
O=C(Cn1c(O)c(/C=C2\C=Nc3ccc(Br)cc32)sc1=O)N1CCCC1	20.1	43.1*	5.0	-0.2	20.5	36.4
